Source: PubChem (several laboratories)
GRIN3A LBD mod – binders of NR3A ligand-binding domain, primary screen, biophysical, differential scanning fluorimetry, uHTS; Glutamate receptor ionotropic, NMDA 3A (GRIN3A) ligand-binding domain; Tm shift relative to glycine control, % at 25 µM; hit rate 2.5% among 340,000; NR3A LBD differential scanning fluorimetry, Tm shift; 0% = protein alone, 100% = glycine-bound protein;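 active means melting temperature shift of at least 10% of the positive control shift, at one fixed dose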
XBP1 UPR activ – activators of adaptive XBP1 UPR arm, primary screen, cell-based, CHO-XBP1 luciferase reporter, luminescence, uHTS; IRE1-XBP1 UPR activation; percent of tunicamycin response, DMSO as zero; activation, % at 20 µM; hit rate 0.33% among 330,000; AID 463104, 2010;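 active means versus positive control, 20 µM dose yields 30% or more activation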
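Test system: CHO-XBP1 luciferase reporter cells | Buffer or medium: Serum-containing F12 medium, 10% FBS | Schedule: 6 h compound exposure at 37 °C, 5% CO2 | Detection: Steady-Glo luciferase glow luminescence, 10 min after reagent addition | Read-out basis: Activation, % of tunicamycin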
aDG glyco act – activators of alpha-DG glycosylation, primary screen, uHTS, Pro5-aDG cells, AlphaScreen; hit rate 0.22% among 360,000; AID 624168, 2012; alpha-DG glycosylation AlphaScreen (IIH6); 0% Pro5, 100% B10-LARGE cell signal; activation, % at 10 µM;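 active means activation of at least 8% versus controls, or a plate z-score of at least 8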;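 further: Pro5 are CHO cells carrying HIG-tagged alpha-DG that lacks glycosylation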
MPTP block – mitochondrial permeability transition pore inhibitors, primary screen, biochemical, isolated mouse mitochondria, absorbance; hit rate 1.4% among 360,000; inhibition, % at 10 µM; Ca2+ swelling absorbance, 30 min;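 active means inhibition of 50% or more, scaled per plate between neutral and stimulator controls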
CHOP inhibitor – inhibitors of CHOP promoter induction, primary screen, cell-based, unfolded protein response, luciferase reporter. AID 2732, 2010. hit rate 3.8% among 220,000. inhibition, % at 10 µM. CHO-K1 CHOP-promoter luciferase, tunicamycin-induced, 15-18 h;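 active means compounds that reduced the stress-induced luciferase reporter signal by more than about 70% of percent inhibition, limit read from the data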
UPR CHOP act – activators of apoptotic CHOP UPR arm, primary screen, cell-based, CHO-CHOP luciferase reporter, luminescence, uHTS; UPR activation; percent of tunicamycin response over DMSO baseline; activation, % at 10 µM; hit rate 0.34% among 330,000; AID 449763, 2010;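 active means at 10 µM dose, activation of 40% or more, normalized to positive control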
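assay system = CHO CHOP reporter cells | amount = 500 CHO-CHOP cells per well | buffer or medium = F12 with 10% FBS | incubation = 16-18 h cell attachment, then 6 h compound exposure, 37 °C | detection = luminescence read with Steady-Glo | read-out = percent activation relative to tunicamycin control | controls = tunicamycin high control, DMSO low control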
Of the large screens only hits and unclear results are named; the others gave an inactive call. Only some compounds are listed: those with a hit (about 5.6% of all), similar ones and a draw of the others.

Oc1ccc(Br)cc1/C=N/n1c(COc2ccccc2)n[nH]c1=S	GRIN3A LBD mod 10.3 (no result: CHOP inhibitor)
C=CCOC(=O)C1=C[C@@H](c2csc3ccccc23)C[C@@H](OCCCCO)O1	none (no result: CHOP inhibitor)
O=C(Nc1ccc(Oc2ccccc2)cc1)C1CCN(c2ncccn2)CC1	none
COCCCNC(=O)CN(c1ccc(F)cc1)S(=O)(=O)c1ccc2c(c1)OCCO2	none (no result: CHOP inhibitor)
COc1cccc(/C=C2\SC(=S)N(N3C(=O)CCCC3=O)C2=O)c1	GRIN3A LBD mod 23.5
CC(C)C(N)c1csc(Nc2ccc(C(=O)c3ccccc3)cc2)n1 (stereo not given)	none (no result: GRIN3A LBD mod, XBP1 UPR activ, CHOP inhibitor, UPR CHOP act)
Cn1nnc2cc(NC(=O)Nc3ccccc3F)ccc21	none (no result: GRIN3A LBD mod, XBP1 UPR activ, CHOP inhibitor, UPR CHOP act)
CN(Cc1ccccc1F)c1cc2c(c3c1ccn3C)C1CCC2C1 (stereo not given)	none (no result: GRIN3A LBD mod, XBP1 UPR activ, CHOP inhibitor, UPR CHOP act)
COc1ccc(N2CCN(C(CNC(=O)C(=O)NCCC3=CCCCC3)c3ccco3)CC2)cc1 (stereo not given)	CHOP inhibitor 87.0
Cc1ccccc1OCc1nc2ccccc2c(=O)n1/N=C/c1c[nH]c2ccccc12	CHOP inhibitor 88.0
COc1ccc(CCNc2ccc(N3C(=O)CC(C)C3=O)cc2[N+](=O)[O-])cc1 (stereo not given)	none
CCCNC(=O)c1ccc2c(c1)nc(C)n2-c1cccc(Cl)c1	none (no result: CHOP inhibitor)
CCOc1ccc(Nc2nc(NCc3ccco3)nc(N)c2[N+](=O)[O-])cc1	GRIN3A LBD mod 12.1
O=C(Cc1ccccc1)N/N=C/c1cc(Br)cc(Br)c1O	GRIN3A LBD mod 12 (no result: CHOP inhibitor)
CC1=C(C(=O)N(C(C)C)C(C)C)CC(CC(=O)NCCc2ccccn2)C(=O)N1Cc1ccc(F)cc1 (stereo not given)	none (no result: GRIN3A LBD mod, XBP1 UPR activ, CHOP inhibitor, UPR CHOP act)
COc1ccc([N+](=O)[O-])cc1/C=N/Nc1nc(N2CCCCC2)nc(N2CCCCC2)n1	GRIN3A LBD mod 29
O=C(CSc1nnc(SCc2ccccc2)s1)N/N=C/C=C\c1ccco1	none
CCC(=O)N1CCC2(CC1)Oc1ccc(F)cc1C(=O)C21CC(c2ccccc2)=NO1 (stereo not given)	none
O=C(OCc1nc2ccsc2c(=O)[nH]1)c1cc(Br)c(Br)s1	GRIN3A LBD mod 22.2 (no result: CHOP inhibitor)
Cc1ccc(C(=O)NNC2=Nc3cccc4cccc2c34)cc1	CHOP inhibitor 89.4
COc1ccc2c(c1)-c1ccccc1S(=O)(=O)N(C)C2	none (no result: CHOP inhibitor)
O=C(CCn1c(=O)c2cccn2c2cccnc21)NCc1cccc(Cl)c1	GRIN3A LBD mod 10 (no result: CHOP inhibitor)
Cc1cccc(Nc2nc(-c3ccccc3)c(C(=O)Nc3cccnc3)s2)c1	none
COc1cccc(NC(=O)CN2C(=O)CSc3nc(C)cc(C)c32)c1	none (no result: CHOP inhibitor)
Nc1nonc1-n1nnc(C(=O)N/N=C/c2cccs2)c1CSc1ccccc1	GRIN3A LBD mod 37 (no result: CHOP inhibitor)
COc1ccc(-n2c(C)nc3c(cnn3-c3ccc(Cl)cc3)c2=O)cc1	CHOP inhibitor 83
Cc1[nH]n(-c2ccccc2)c(=O)c1C(c1ccccc1[N+](=O)[O-])C(C#N)C#N (stereo not given)	none (no result: CHOP inhibitor)
O=C(O)CSc1nc(-c2ccc(Cl)cc2)nc2c1oc1ccccc12	CHOP inhibitor 74 (no result: XBP1 UPR activ, UPR CHOP act)
CCCCCCCCN1C(=O)[C@H](CC(=O)NCc2cccc(C(F)(F)F)c2)C[C@@]2(C(=O)OCC)CCCC=C12	none (no result: GRIN3A LBD mod, XBP1 UPR activ, CHOP inhibitor, UPR CHOP act)
CSC1=C(C#N)C(c2ccc(C(C)C)cc2)CC(=O)N1 (stereo not given)	CHOP inhibitor 72.9
O=C(Cc1ccc([N+](=O)[O-])cc1)N/N=C/c1ccc([N+](=O)[O-])o1	aDG glyco act 10
Fc1ccccc1N1CC(c2ccccc2)C(c2cccs2)=N1 (stereo not given)	CHOP inhibitor 71
Cc1cccc(NC(=S)NC(NC(=O)c2ccco2)C(Cl)(Cl)Cl)c1 (stereo not given)	none
CCOC(=O)c1sc(NC(=O)CSc2ncn[nH]2)c(C#N)c1C	none
Cc1ccc(S(=O)(=O)c2cc(C)cc(S(=O)(=O)Nc3ccc(C(=O)O)cc3)c2C)cc1	none (no result: CHOP inhibitor)
Cc1ccc(S(=O)(=O)NCCC(=O)Nc2ccc(Cl)c(Cl)c2)cc1C	GRIN3A LBD mod 13
CCCCOP(=O)(OCCCC)C(Nc1ccccc1)c1ccc2c(c1)OCO2 (stereo not given)	GRIN3A LBD mod 14.3, CHOP inhibitor 91.1 (no result: XBP1 UPR activ, UPR CHOP act)
Cn1cc(-c2csc(C(O)c3ccc(F)c(F)c3)n2)cn1 (stereo not given)	none (no result: GRIN3A LBD mod, XBP1 UPR activ, CHOP inhibitor, UPR CHOP act)
CCc1ccc2[nH]c(=O)c(CN(Cc3ccccc3OC)C(=O)Nc3ccccc3OC)cc2c1	CHOP inhibitor 71
COc1ccc(/C=C(\NC(=O)c2ccc(OC)cc2)C(=O)Nc2ccccc2C(=O)O)cc1	none (no result: CHOP inhibitor)
NS(=O)(=O)c1cccc(NC(=O)Cn2nc(C(=O)O)c3ccccc3c2=O)c1	none (no result: CHOP inhibitor)
CC(C)C[C@@H](CN)NC(=O)c1nc[nH]c1C(=O)N[C@@H](C)C(=O)CNC[C@H](CC(C)C)NC(=O)c1nc[nH]c1C(=O)N[C@@H](Cc1ccccc1)C(=O)O	none (no result: XBP1 UPR activ, CHOP inhibitor, UPR CHOP act)
c1ccc(COC2COC3C(OCc4ccccc4)COC23)cc1 (stereo not given)	none (no result: XBP1 UPR activ, CHOP inhibitor, UPR CHOP act)
CC1(C(=O)NS(=O)(=O)c2cccc(C#N)c2)CCN1C(=O)CC1CCCCC1 (stereo not given)	none (no result: GRIN3A LBD mod, XBP1 UPR activ, CHOP inhibitor, UPR CHOP act)
CCCOC(=O)c1ccc(-c2c(C)noc2-c2ccc(OC)cc2O)o1	CHOP inhibitor 93
COc1cc(NC(=O)CSc2nnc3n2C(C)(C)Cc2ccccc2-3)cc(OC)c1	none
O=C(Cc1ccccc1)NCC(=O)OCC(=O)c1ccc(Cl)c([N+](=O)[O-])c1	GRIN3A LBD mod 12.2
CCN(CC)CCCNC(=O)CNC(=O)c1nn(-c2ccc(OC)cc2OC)c(=O)c2ccccc12	none (no result: GRIN3A LBD mod, XBP1 UPR activ, CHOP inhibitor, UPR CHOP act)
CC(NC(=O)C1CCN(S(=O)(=O)c2ccc(Br)s2)CC1)c1ccccc1 (stereo not given)	none (no result: CHOP inhibitor)
Oc1[nH]c2ccc(Br)cc2c1N=NC(=S)NCC1CCCO1 (stereo not given)	CHOP inhibitor 94.5
CC1=C(C(=O)N(C(C)C)C(C)C)CC(CC(=O)NCc2cccc3ccccc23)C(=O)N1Cc1ccc(F)cc1 (stereo not given)	none (no result: GRIN3A LBD mod, XBP1 UPR activ, CHOP inhibitor, UPR CHOP act)
COc1ccc2c(c1)cc(C)c1nnc(SCC(=O)N(C)c3nc(-c4ccccc4)cs3)n12	CHOP inhibitor 94
COc1cccc(C(=O)Nc2ccc(C)cc2)c1	none
Cc1ccc2nc(-c3cc(N)cc(N)c3)oc2c1	CHOP inhibitor 79.0
CC1Cc2ccccc2N1C(=O)CNc1ccccc1N1CCCCC1 (stereo not given)	CHOP inhibitor 74
O=C(CC1S/C(=N/N=C/c2ccco2)NC1=O)Nc1cccc(Cl)c1Cl (stereo not given)	CHOP inhibitor 94
O=C(Nc1ccc(S(=O)(=O)N2CCOCC2)cc1)C1CCN(S(=O)(=O)c2ccccc2)CC1	none (no result: CHOP inhibitor)
CC(C)c1ccc(NC(=O)CCNS(=O)(=O)c2cccc3nonc23)cc1	none
CCOc1ccc(-n2c(C)c(C(C)=O)c3cc(O)ccc32)cc1	none (no result: CHOP inhibitor)
